From PubChem BioAssay AID624077 (The Scripps Research Institute Molecular Screening Center, 2012)

Molecular target: Monoacylglycerol lipase ABHD6 (Mus musculus) (UniProt Q8R2Y0)
Experiment: oral in vivo ABHD6 inhibition in mouse liver, late-stage follow-up, in vivo study for DAGLb inhibitor project, gel-based competitive ABPP, fluorescence, powder samples (AID 624077)
Settings: C57BL mice oral dosing, stronger effect = higher value
Outline: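 system = liver membrane fraction from orally dosed C57BL mice, ABHD6 target | input = membranes 1 mg/mL | timing = 4 h oral dose-to-liver-harvest, 30 min 37 °C probe labelling | signal = in-gel fluorescence after SDS-PAGE | evaluation = % inhibition from ABHD6 band density | benchmarks = high control vehicle-treated liver, low control blank-gel background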

[1] = measured here: ABHD6 inhibition at 1 mg/kg
[2] = measured here: ABHD6 inhibition at 5 mg/kg

Chain of Monoacylglycerol lipase ABHD6 (Mus musculus) (Q8R2Y0 whole entry, looked up): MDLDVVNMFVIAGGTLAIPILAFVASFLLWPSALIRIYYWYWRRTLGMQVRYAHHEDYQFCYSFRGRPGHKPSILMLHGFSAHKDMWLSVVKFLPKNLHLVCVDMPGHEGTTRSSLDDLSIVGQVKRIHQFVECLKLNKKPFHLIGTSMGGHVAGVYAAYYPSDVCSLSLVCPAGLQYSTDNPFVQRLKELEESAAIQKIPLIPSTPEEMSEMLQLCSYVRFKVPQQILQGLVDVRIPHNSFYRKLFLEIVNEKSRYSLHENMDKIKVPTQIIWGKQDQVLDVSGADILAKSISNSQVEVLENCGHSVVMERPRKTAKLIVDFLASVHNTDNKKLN

Question: For `COc1ccc(-c2ccc(-c3cn(C(=O)N4CCCCC4c4ccccc4)nn3)cc2)cc1` (centres undefined), which inhibition is on record?
Answer: 100%

Question: What about the inhibition [1] of the same molecule?
Answer: 70%

Question: What about the inhibition [2] of the same molecule?
Answer: 80%

Question: `O=C(N1CCCCC1Cc1ccccc1)n1cc(-c2ccc(-c3ccccc3)cc2)nn1` (centres undefined) was tested. Which inhibition did it give?
Answer: 100%

Question: And the inhibition [1]?
Answer: 100%

Question: And the inhibition [2]?
Answer: 100%

Question: `COc1ccccc1-c1ccc(-c2cn(C(=O)N3CCCCC3Cc3ccccc3)nn2)cc1` (centres undefined) was tested. Which inhibition did it give?
Answer: 100%

Question: And the inhibition [1]?
Answer: 90%

Question: What about the inhibition [2] of the same molecule?
Answer: 100%
